Assay outcomes deposited in PubChem by Broad Institute.
MLL AF4-AF9 inh = MLL-AF4/AF9 protein interaction inhibition; AlphaScreen, biotin-AF4 peptide binding to FLAG-AF9; AID 651704; P42568; 0.47% of 350,000 active; inhibition, % at 10 µM;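 active means every replicate reaching a set inhibition limit, whatever the replicate mean, cut at about 25% in these data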;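 further: 0% = plate neutral control median and 100% = total signal loss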
S100A4 inh HTS = S100A4-myosin IIA interaction inhibition; inhibition, % at 10.7 µM; P26447; 0.14% of 360,000 active; S100A4/TAMRA-MyoIIA peptide fluorescence polarization;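 active means mean inhibition of at least 70% across replicates, with every replicate also reaching that level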
Target sequence (P26447 whole entry, looked up): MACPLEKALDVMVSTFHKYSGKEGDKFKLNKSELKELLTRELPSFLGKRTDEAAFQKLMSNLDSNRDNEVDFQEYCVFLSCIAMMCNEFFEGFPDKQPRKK
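assay system = human S100A4 monomer with TAMRA-labelled myosin IIA peptide | also added = labelled myosin peptide probe, 5 nM | incubation = 5 min between mix addition and reading | control set = DMSO and TFP controls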
Ecoli rRNA inh = inhibits bacterial ribosomal RNA function over humanized ribosomes. E. coli WT GFP vs humanized-ribosome RFP mutants, fluorescence, 24 h; stronger effect = lower value; DMSO median 0, no signal -100. GFP signal change (wild-type ribosome), % (test concentration not listed). 1.6% of 350,000 active;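 active means significant combined selectivity score with lowered wild-type GFP, culture density cut under 30%, mutant RFP and density less affected; inactive means any of these conditions unmet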
Cneo AK release = Cryptococcus neoformans lysis via adenylate kinase release | C. neoformans lysis, adenylate kinase release luminescence, 4 h; normalised: neutral wells 0, clomiphene wells 100 | lysis activity, % at 15 µM | 0.2% of 360,000 active;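 active means mean lysis activity across replicates of at least 80%, whatever share of replicates individually reach that level; inactive means mean lysis activity below 80%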
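Assay system: Cryptococcus neoformans yeast cells / Dosing: single-point compound dose / Timing: 4 h at 37 °C static, read 1 h later / Measured by: luminescence of released adenylate kinase using an AK detection reagent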
DENV2 CPE = DENV2-induced cell death inhibition. AID 651640. DENV2-infected cells, cytopathic effect rescue, plate reader. CPE inhibition, % at 9.99 µM. 1.7% of 350,000 active; in the data active means CPE inhibition above about 20%, passing the limit was not always enough; tested in BHK-21 cells;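 further: 0% = median of neutral control wells and 100% = median of positive control wells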
PfHsp90 yeast 2 = reduces growth (ATP signal) of yeast expressing P. falciparum Hsp90; 0.32% of 310,000 active; inhibition, % at 9.4 µM; S. cerevisiae expressing PfHsp90, BacTiter-Glo ATP, 48 h; yeast lacking PDR1 and PDR3 efflux regulators;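 active means every replicate shows inhibition above about 80%, whatever the replicate mean, limit read from the data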;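 further: 0% = DMSO neutral controls and 100% = 20 µM radicicol positive controls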
An asterisk follows results filed as active. In the library only some 3.2% were active in any assay of this set; here they are far more common.

CC1CC(C)C(=NNC(N)=O)C(C(O)CC2CCC(=O)NC2=O)C1 (configuration not stated) was read as MLL AF4-AF9 inh 1.6, S100A4 inh HTS -4.2, Ecoli rRNA inh 12.5, Cneo AK release -0.7, DENV2 CPE -15.2 and PfHsp90 yeast 2 114.1*.
O=C(Nc1cccc2ccccc12)N1N=CCC1c1ccccc1 (configuration not stated) was read as MLL AF4-AF9 inh -0.6, S100A4 inh HTS -1.4, Ecoli rRNA inh -28.4*, Cneo AK release -0.1 and DENV2 CPE 0.0.
COc1ccc(OCc2cc(C(=O)N3CCCCCC3)no2)c(Cl)c1 was read as MLL AF4-AF9 inh -1.8, S100A4 inh HTS 1.6, Ecoli rRNA inh -32.2, Cneo AK release 1.8, DENV2 CPE -0.8 and PfHsp90 yeast 2 -9.3.
For CCC/C(C#Cc1ccc(N(C)C)cc1)=C1/c2ccccc2C(=O)N1c1ccccc1 the results were MLL AF4-AF9 inh -4.0, S100A4 inh HTS -3.2, Ecoli rRNA inh 9.6, Cneo AK release 0.6, DENV2 CPE 12.5 and PfHsp90 yeast 2 2.2.
`COc1ccc2nc3cc(Cl)ccc3c(Nc3ccc(O)c(CN4CCN(C)CC4)c3)c2c1` gave MLL AF4-AF9 inh 58.6*, S100A4 inh HTS 8.9, Ecoli rRNA inh -48.5, DENV2 CPE 8.0 and PfHsp90 yeast 2 -23.2.
COCC#Cc1ccc2c(c1)O[C@H](CN(C)CC1CCCCC1)[C@H](C)CN([C@H](C)CO)S2(=O)=O was read as Ecoli rRNA inh 1.2.
CCCC(=O)Nc1ccc2c(c1)OC[C@H](C)N(C(=O)C1CCCC1)C[C@@H](C)[C@@H](OC)CN(C)C2=O was read as MLL AF4-AF9 inh -2.8, S100A4 inh HTS 5.9, Ecoli rRNA inh -0.3, Cneo AK release 0.8 and DENV2 CPE -7.8.
O=C(c1ccccc1)N1C[C@@H]2[C@H](c3ccccc31)[C@H](CO)N2Cc1cocn1 was read as S100A4 inh HTS -3.6, Ecoli rRNA inh -2.5, Cneo AK release -1.6 and DENV2 CPE 2.0.
Screening COCC#Cc1ccc([C@@H]2[C@@H](CO)N3CCCCN(C(=O)COC)C[C@H]23)cc1 returned MLL AF4-AF9 inh -0.6, S100A4 inh HTS -8.8, Ecoli rRNA inh 2.2, Cneo AK release -1.7 and DENV2 CPE 33.9*.
For COc1cc(/C=C/C(=O)OCC(=O)NCCCc2ccccc2)cc(OC)c1OC the results were MLL AF4-AF9 inh 0.3, S100A4 inh HTS -6.4, Ecoli rRNA inh -18.4*, Cneo AK release 1.3, DENV2 CPE 12.5 and PfHsp90 yeast 2 -14.3.
`COc1ccc(S(=O)(=O)N(C)C[C@@H]2Oc3c(NC(=O)c4nc5ccccc5s4)cccc3C(=O)N([C@@H](C)CO)C[C@@H]2C)cc1` gave MLL AF4-AF9 inh 2.8, S100A4 inh HTS 12.8, Ecoli rRNA inh 0.0, Cneo AK release -4.3 and DENV2 CPE -0.7.
Screening O=C(C[C@H]1C=C[C@@H](NC(=O)C2CCOCC2)[C@@H](CO)O1)NCc1ccncc1 returned MLL AF4-AF9 inh -1.3, S100A4 inh HTS 20.8, Ecoli rRNA inh 0.7, Cneo AK release -3.7 and DENV2 CPE -2.5.
C[C@@H]1CN([C@H](C)CO)C(=O)Cc2cc(NC(=O)Cc3cn(C)c4ccccc34)ccc2O[C@H]1CN(C)Cc1ccc2c(c1)OCO2 was read as MLL AF4-AF9 inh 2.7, S100A4 inh HTS -3.8, Ecoli rRNA inh 0.0, Cneo AK release -1.8 and DENV2 CPE 51.2*.
For Cc1cccc(C)c1NC(=O)C(C)n1c(-c2ccc(=O)[nH]c2)nc2ccccc21 (configuration not stated) the results were MLL AF4-AF9 inh 3.5, S100A4 inh HTS -6.4, Ecoli rRNA inh 7.0 and DENV2 CPE 20.7*.
Screening COc1ccc(C(=O)/C=C/C(=O)N(Cc2ccc(F)cc2)C(C(=O)NC2CCCCC2)c2ccncc2)c(O)c1 (configuration not stated) returned Cneo AK release -1.6 and PfHsp90 yeast 2 48.9.
`CCC1SC(C)C/C(=N/NC(N)=O)C1C` (configuration not stated) gave MLL AF4-AF9 inh -13.9, S100A4 inh HTS -1.8, Ecoli rRNA inh 2.5, Cneo AK release 0.4, DENV2 CPE 0.3 and PfHsp90 yeast 2 -6.3.
For CCC(=O)N1CC2(CN(Cc3ccccc3Cl)C2)c2c([nH]c3cc(OC)ccc23)[C@H]1CO the results were MLL AF4-AF9 inh 30.4*, S100A4 inh HTS -1.1, Ecoli rRNA inh -55.2 and DENV2 CPE 0.0.
